Screening results (PubChem BioAssay)
An excerpt weighted towards active compounds, which were near 2.8% of everything screened.
EP2 mod: modulators of human EP2 prostaglandin E2 receptor; induction, % at 25 µM; AID 940; EP2-expressing cells, cAMP HTRF FRET, PGE2 co-stimulation; P43116; 0.83% of 260,000 active;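 active means compounds whose cAMP rise, as percent of the full-agonist control response, exceeds 60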;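 further: rat C6 glioma line stably carrying human EP2 under a CMV promoter; the protocol text gives 20 µM as final concentration; 100% = response of wells given 1 µM PGE2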
Target sequence (P43116 whole entry, looked up): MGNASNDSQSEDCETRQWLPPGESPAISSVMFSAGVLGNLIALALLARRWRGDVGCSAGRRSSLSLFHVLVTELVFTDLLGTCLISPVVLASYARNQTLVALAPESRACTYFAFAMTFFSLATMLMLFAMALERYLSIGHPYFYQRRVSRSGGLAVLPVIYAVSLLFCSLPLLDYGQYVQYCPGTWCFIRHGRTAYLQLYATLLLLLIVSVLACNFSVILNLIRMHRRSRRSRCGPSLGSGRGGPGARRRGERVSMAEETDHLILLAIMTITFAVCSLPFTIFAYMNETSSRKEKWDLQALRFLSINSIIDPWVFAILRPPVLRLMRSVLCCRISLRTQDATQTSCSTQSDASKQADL
NPY-Y1 antag: antagonists of human neuropeptide Y receptor Y1; P25929; HEK293-CNG Y1 cells, membrane potential fluorescence; NPY at EC95, then isoproterenol; inhibition, % at 3.6 µM; 1% of 200,000 active; AID 1040;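 active means inhibition above the campaign mean inhibition of all tested compounds plus 3 SD, cut at about 20% in these data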;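 further: 0% = DMSO wells given NPY plus isoproterenol and 100% = isoproterenol alone without NPY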
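Test system: HEK293 cells co-expressing NPY Y1 receptor and cyclic-nucleotide gated channel; Also added: NPY (25 nM), isoproterenol (1 µM), Ro 20-1724 (25 µM); Compound dosing: one concentration, 3.6 µM, in 0.4% DMSO; Timing: dye 3 h, compound 60 min room temperature, stimulation 45 min; Technique: Membrane-potential fluorescent dye readout.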
EP2 antag: EP2 receptor (human) inhibition | P43116 | C6 glioma cells expressing human EP2, cAMP TR-FRET; cells stimulated with saturating PGE2 | inhibition, % at 25 µM | 0.52% of 260,000 active | AID 1422;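 active means percent inhibition above 40 after rounding to a whole number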;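 further: rat C6 glioma host cells with rolipram phosphodiesterase inhibitor present; the protocol text gives 20 µM as final concentration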
NPY1 pot ag: potentiates or activates human NPY-Y1 receptor; AID 1304; activation, % at 3.6 µM; P25929; NPY-Y1 expressing cells, potentiator/agonist activation; 0.37% of 220,000 active; in the data active means activation above about 33%, passing the limit was not always enough;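 further: cells stimulated with NPY at EC10 then isoproterenol at EC100; 0% = low agonist plus stimulus and 100% = saturating agonist plus stimulus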
NPY-Y2 antag: blocks the human neuropeptide Y Y2 receptor; P49146; NPY-Y2 expressing cells, antagonist mode; inhibition, % at 2.7 µM; 0.99% of 140,000 active; in the data active means inhibition above about 17%;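 further: 0% = vehicle with agonist challenge and 100% = reference antagonist with challenge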
Target sequence (P49146 whole entry, looked up): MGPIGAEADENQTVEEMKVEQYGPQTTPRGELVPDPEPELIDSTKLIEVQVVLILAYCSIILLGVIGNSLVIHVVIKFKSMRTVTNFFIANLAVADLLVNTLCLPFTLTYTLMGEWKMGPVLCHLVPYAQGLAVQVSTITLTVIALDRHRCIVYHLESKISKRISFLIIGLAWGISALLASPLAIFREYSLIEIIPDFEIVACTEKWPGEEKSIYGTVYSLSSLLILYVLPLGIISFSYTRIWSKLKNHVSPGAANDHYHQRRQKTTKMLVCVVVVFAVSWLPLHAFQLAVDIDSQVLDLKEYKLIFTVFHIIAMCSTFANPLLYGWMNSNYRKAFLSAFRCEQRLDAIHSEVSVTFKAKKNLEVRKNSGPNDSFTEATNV
NPY-Y2 PAM-ag: human NPY-Y2 potentiation or agonism, primary screen; P49146; cells expressing NPY-Y2, potentiator/agonist read-out; activation, % at 3.6 µM; 0.45% of 220,000 active; in the data active means activation above about 27%;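 further: cells stimulated with NPY near EC25 plus isoproterenol at EC100; 0% = vehicle plus submaximal agonist and 100% = vehicle plus saturating agonist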
EP2 cAMP induct: human EP2 receptor cAMP induction, negative in counter-screens | AID 1080 | calls only at 20 µM (by protocol) | shares compounds with EP2 mod | C6 glioma EP2 cells, cAMP HTRF induction; plus low (about EC15) PGE2 agonist | 47% of 1,300 active;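 active means cAMP induction above 50% in the main assay while under 30% in all four parallel counter assays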;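 further: rat C6 glioma cells stably expressing human EP2 receptor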
Numbers without * were called inactive; i = inactive; nt = no result given; + = active, no number.

SMILES	EP2 mod	NPY-Y1 antag	EP2 antag	NPY1 pot ag	NPY-Y2 antag	NPY-Y2 PAM-ag	EP2 cAMP induct
C=CCSc1nc(Oc2ccccc2)c2sccc2n1	69.3*	4.0	8.2	13.4	5.3	5.4	i
COc1ccc(-c2nnc3ccc(SCC(=O)Nc4nc5ccccc5s4)nn23)cc1OC	65.9*	-2.1	17.3	-65.7	1.8	-7.2	i
COc1ccc(-c2cc(C(F)(F)F)nc(NC3CCCC3)n2)cc1OC	68.3*	16.8	8.2	-34.1	6.3	-16.8	i
N#CCCSc1ncnc2c1oc1ccccc12	66.3*	12.3	8.7	14.3	1.8	5.6	i
CCCCOc1c(Br)cc(/C=N/O)cc1OCC	66.2*	13.5	nt	-16.4	13.2	-18.5	i
O=S1(=O)N=C(Nc2ccc(O)cc2)c2ccccc21	1.7	2.8	4.3	-8.9	nt	-6.8	nt
CCN(C(=O)CC(C)C)c1nnc(Cn2nnc3ccccc32)s1	-47.6	-4.5	6.5	-4.6	nt	-4.2	nt
CN(C)CCNc1oc(-c2ccccc2F)nc1C#N	0.2	-0.7	4.7	3.2	-0.2	2.3	nt
Cc1cc2cc(C)c(NCCNC(=O)c3ccccc3C)nc2cc1C	-6.8	nt	10.6	nt	nt	nt	nt
CCCOc1cccc(/C(O)=C2/C(=O)C(=O)N(CCN(C)C)C2c2ccncc2)c1 (centres undefined)	-22.7	nt	9.4	nt	nt	nt	nt
O=C(CSCc1nc2ccccc2[nH]1)N1CCN(c2ccc(F)cc2)CC1	5.7	-6.3	25.8	-3.9	-2.0	12.7	nt
Cc1ccccc1NC(=O)NC1(C(=O)N2CCN3CCCC3C2)CCCCC1 (centres undefined)	-11.1	nt	10.9	nt	nt	nt	nt
Cc1ccccc1N(CC(=O)NC1CCCC1)C(=O)CN1C(=O)COc2ccccc21	3.4	nt	7.9	nt	nt	nt	nt
Cc1ccc(S(=O)(=O)N(C)C)cc1NC(=O)Nc1c(-c2ccccc2)noc1C	9.2	nt	5.7	-2.3	nt	-5.0	nt
COc1ccccc1CNc1cc(CSc2ccc(Cl)cc2)nc(C)n1	-35.5	11.5	11.8	-4.4	16.7	3.3	nt
Cc1sc(NC(=O)c2ccccc2F)c(CN2CCCCC2)c1C	84.2*	-1.1	17.4	-20.9	1.7	-6.3	i
Cc1ccc2cc(CN(Cc3cccs3)C(=S)NCc3ccccc3)c(=O)[nH]c2c1C	-11.4	nt	8.5	nt	nt	nt	nt
N#Cc1sc2nc(N3CCCCC3)c3c(c2c1N)CCCC3	73.0*	-1.8	16.9	-22.0	0.9	-14.2	+
O=C(NCc1ccco1)c1ccc(=O)[nH]n1	67.3*	3.3	12.5	5.7	2.6	-24.5	i
COc1ccc(C2(C(=O)N3CCC(n4cnc5cccnc54)CC3)CC2)cc1	-44.8	nt	6.9	nt	nt	nt	nt
COc1ccc(-c2cc(C(F)(F)F)nc(N3CCOCC3)n2)cc1OC	69.7*	6.8	5.5	20.2	5.1	-5.8	+
COc1cc(NC(=O)C2CC(c3ccc(Cl)cc3)=NO2)c(OC)cc1Cl (centres undefined)	15.8	nt	5.5	nt	nt	nt	nt
Cc1nc(-n2ncc(C#N)c2N)c2c3c(sc2n1)CCC3	27.6	14.4	2.1	-4.8	1.4	-1.5	nt
CCc1ccccc1NC(=O)C1CCN(S(=O)(=O)c2ccc(OC)c(C)c2)CC1	-34.0	nt	8.5	nt	nt	nt	nt
O=C1c2ccccc2OC2(C=Cc3ccccc3O2)N1Cc1ccccc1 (centres undefined)	76.5*	-0.2	nt	10.9	4.6	-0.3	+
SMILES	EP2 mod	NPY-Y1 antag	EP2 antag	NPY1 pot ag	NPY-Y2 antag	NPY-Y2 PAM-ag	EP2 cAMP induct
CC(C)C(=O)Nc1ccc(NC(=O)c2sc3cc(Cl)ccc3c2Cl)cc1	-14.6	nt	10.0	nt	nt	nt	nt
COc1ccc(-c2cc(-c3ccccc3)nc(N3CCCC3)n2)cc1OC	63.8*	-1.2	5.3	-10.1	3.0	-1.3	i
COc1ccccc1OCCCC(=O)Nc1nc(-c2ccc(C)cc2)c(C)s1	46.6	nt	16.4	nt	nt	nt	nt
Cc1ccc(Cn2c(Cc3ccccc3)nc3ccccc32)cc1	80.0*	-2.1	3.9	1.3	2.5	8.9	+
CCN(CC)S(=O)(=O)c1ccc(/C=C/C(=O)OCC#N)cc1	-25.0	-5.5	5.1	6.9	nt	2.1	nt
N#Cc1cn(-c2ccccc2)nc1-c1cc2ccccc2oc1=O	65.0*	10.6	7.8	-14.8	2.8	9.1	i
O=C(O)c1ccc(CNCc2cccc(Cl)c2Cl)cc1	68.2*	-4.5	6.9	21.3	1.5	8.5	i
CCOC(=O)c1sc(NC(=O)CN2C(=O)c3cccc4cccc(c34)C2=O)nc1C	66.1*	-5.7	-3.3	1.9	-0.2	-0.6	i
O=C1C=C(c2ccccc2)CC(c2ccc(F)cc2)C1 (centres undefined)	nt	nt	17.9	nt	nt	nt	nt
C=CCSc1ncnc2sc(C)c(C)c12	55.3	5.5	2.9	-6.5	5.3	-2.9	i
O=C(O)/C=C/c1ccccc1Oc1ccc(Cl)cc1Cl	87.3*	4.2	3.6	-19.6	nt	2.0	+
CCCCCCC/C=C\CCCCCCCCC(=O)O	94.2*	nt	9.9	nt	nt	nt	+
CCOC(=O)c1c(N)sc2c1CCC(CC)C2 (centres undefined)	65.7*	3.1	11.1	-4.0	1.2	-14.7	i
O=Cc1cn(-c2ccccc2)nc1-c1cc2c(ccc3ccccc32)oc1=O	25.9	2.6	nt	-2.2	3.6	-1.2	nt
O=C(CSc1nc2cc(Cl)ccc2s1)N1CCCc2ccccc21	67.8*	12.4	4.0	-30.4	11.1	-27.9	+
O=C(CSc1ncnc2c1oc1ccccc12)Nc1ccccc1C(F)(F)F	79.2*	1.9	11.2	-17.0	7.9	3.3	i
COc1cc(CNC2CCCC2)cc(Cl)c1OCc1ccccc1Cl	-30.5	-5.3	7.9	-17.0	3.3	-5.1	nt
O=C(COc1ccccc1)N/N=C/c1sc(=O)n(Cc2cccc(C(=O)O)c2)c1Cl	19.3	nt	6.3	-16.7	nt	-23.7	nt
COc1ccc2[nH]c(=O)c(CN(Cc3ccccc3OC)C(=O)Nc3ccccc3OC)cc2c1	22.2	nt	3.2	nt	nt	nt	nt
S=c1[nH]nc(-c2ccco2)n1/N=C/c1ccc(Cl)cc1Cl	78.4*	5.8	3.7	3.3	3.5	-9.1	+
CCOC(=O)CC(=O)CSc1ncnc2c1oc1ccccc12	66.6*	-8.1	nt	-19.9	3.9	-5.9	i
CCCCOC(=O)c1ccc(NC(=S)NC(=O)c2c(Cl)cnn2CC)cc1	19.3	2.1	16.1	-32.1	4.5	-5.8	nt
COCc1nc2ccccc2n1Cc1ccc(C)cc1	11.2	nt	11.7	nt	nt	nt	nt
Cc1ccc(-n2c(SCC(=O)N3CCCCC3)nc3sc(C)c(C)c3c2=O)cc1	51.5	nt	9.3	nt	nt	nt	nt
Cc1cccc(NCc2nc3ccccc3n2Cc2ccccc2)c1	66.3*	0.6	-0.6	-6.4	2.6	6.2	i
C=CCSc1nc2sc(C)c(C)c2c(=O)n1CC=C	71.2*	8.2	8.4	-44.0	3.0	-2.8	i
CSc1nc(Oc2ccccc2)c2sccc2n1	66.3*	5.5	5.6	1.8	7.8	-4.0	+
